From ChEMBL document CHEMBL4433267, “Symmetry-based ligand design and evaluation of small molecule inhibitors of programmed cell death-1/programmed death-ligand 1 interaction” (Bioorg Med Chem Lett, 2019)
Calls of active or inactive are those of the source. The calls are words filed in the database; no cut-off is given here.

Assays:
[1] = target: Programmed cell death protein 1/Programmed cell death 1 ligand 1 (Homo sapiens, UniProt Q9NZQ7); experiment: Inhibition of human PDL1 expressed in CHO-K1 cells co-expressing aAPC assessed as reduction in PDL1 interaction with human PD1 expressed in Jurkat T cells incubated for 18 hrs by Bio-Glo reagent based luminescence assay; assay type: cell-based
Method in brief: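 In the PD-1/PD-L1 blockade bioassay, activity is expressed as EC50, with anti-PD-1 antibody as positive control.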

[2] = target: T1, Programmed cell death 1 ligand 1 (Homo sapiens, UniProt Q9NZQ7); experiment: Binding affinity to FC-tagged human PDL1 by SPR assay
Method in brief: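 Surface plasmon resonance against hPD-L1, reported as equilibrium dissociation constant (K_D).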

[3] = organism: Homo sapiens; experiment: Induction of IFN-gamma secretion in human CD4+ T cells in presence of dendritic cells incubated for 7 days by AlphaLISA based mixed lymphocyte reaction assay; assay type: functional, cell-based
Method in brief: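 CD4+ T cells were cultured 7 days, either alone or with monocyte-derived dendritic cells, with or without test agent; anti-PD-1 antibody was run as comparator. IFN-γ in culture supernatants was measured as the activation read-out. Mean ± SD is from experiments in triplicate.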

[4] = target: T1, Programmed cell death 1 ligand 1; experiment: Induction of Flag-tagged human PDL1 dimerization assessed as shortening of retention time of PD-L1 at 12 uM incubated for 10 mins by size-exclusion chromatography

T1 sequence (Q9NZQ7 whole entry): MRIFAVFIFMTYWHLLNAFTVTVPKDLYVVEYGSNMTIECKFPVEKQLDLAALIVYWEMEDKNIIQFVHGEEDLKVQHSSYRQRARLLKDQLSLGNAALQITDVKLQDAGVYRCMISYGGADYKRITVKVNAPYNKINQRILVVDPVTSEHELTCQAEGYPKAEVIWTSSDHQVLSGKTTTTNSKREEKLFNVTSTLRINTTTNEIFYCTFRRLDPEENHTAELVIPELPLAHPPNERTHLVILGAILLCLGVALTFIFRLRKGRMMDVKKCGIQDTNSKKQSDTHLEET
Programmed cell death protein 1/Programmed cell death 1 ligand 1, sequence (Q15116 whole entry): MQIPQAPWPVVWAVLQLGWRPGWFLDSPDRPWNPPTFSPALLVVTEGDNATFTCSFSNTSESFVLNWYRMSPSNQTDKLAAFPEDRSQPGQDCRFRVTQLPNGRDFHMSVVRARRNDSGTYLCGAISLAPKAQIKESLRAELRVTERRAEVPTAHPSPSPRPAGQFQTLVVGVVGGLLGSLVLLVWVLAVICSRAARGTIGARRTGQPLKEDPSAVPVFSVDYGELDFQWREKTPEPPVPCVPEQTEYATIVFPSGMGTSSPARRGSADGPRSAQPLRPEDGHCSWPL
Programmed cell death protein 1/Programmed cell death 1 ligand 1, sequence (Q9NZQ7 whole entry): as the sequence (Q9NZQ7 whole entry) above

Structure (SMILES)	EC50 [1] [nM]	Kd [2] [nM]	Activity [3]	Activity [4]
COc1cc(OCc2cccc(-c3cccc(COc4ccc(CN[C@H](CO)C(=O)O)c(OCc5cncc(C#N)c5)c4)c3C)c2C)ccc1CN[C@H](CO)C(=O)O	9500	0.21	–	–
Cc1c(COc2cccc(OCc3cncc(C#N)c3)c2)cccc1-c1cccc(COc2ccc(CN[C@H](CO)C(=O)O)c(OCc3cncc(C#N)c3)c2)c1C	> 100000	3.7	–	–
Cc1c(COc2ccc(CN[C@H](CO)C(=O)O)c(OCc3cncc(C#N)c3)c2)cccc1-c1cccc(COc2ccc(CN[C@H](CO)C(=O)O)c(OCc3cncc(C#N)c3)c2)c1C	1000	0.019	Dose-dependent effect	Active
Cc1ccccc1-c1cccc(COc2ccc(CN[C@H](CO)C(=O)O)c(OCc3cncc(C#N)c3)c2)c1C	–	3	–	–
Cc1c(COc2ccc(CN[C@H](CO)C(=O)O)c(OCc3cncc(C#N)c3)c2)cccc1-c1ccccc1	> 30000	1.1	–	–
Cc1c(COc2ccc(CN[C@H](CO)C(=O)O)c(OCc3cncc(C#N)c3)c2)cccc1-c1cccc(COc2ccc(CN[C@H](CO)C(=O)O)c(OCc3cncc(C#N)c3)c2)c1	8400	0.2	–	–
Cc1c(COc2ccc(CN[C@H](CO)C(=O)O)cc2)cccc1-c1cccc(COc2ccc(CN[C@H](CO)C(=O)O)c(OCc3cncc(C#N)c3)c2)c1C	–	0.29	–	–
